Measured values published in ChEMBL document CHEMBL1759907, “Identification and optimization of tetrahydro-2H-3-benzazepin-2-ones as squalene synthase inhibitors” (Bioorg Med Chem Lett, 2011).

What was measured:
[1] = biological target: T1, Squalene synthase (Homo sapiens, UniProt P37268); experiment: Inhibition of squalene synthase assessed as conversion of […] to [3H]squalene after 10 mins by scintillation counting
T1 sequence (P37268 whole entry): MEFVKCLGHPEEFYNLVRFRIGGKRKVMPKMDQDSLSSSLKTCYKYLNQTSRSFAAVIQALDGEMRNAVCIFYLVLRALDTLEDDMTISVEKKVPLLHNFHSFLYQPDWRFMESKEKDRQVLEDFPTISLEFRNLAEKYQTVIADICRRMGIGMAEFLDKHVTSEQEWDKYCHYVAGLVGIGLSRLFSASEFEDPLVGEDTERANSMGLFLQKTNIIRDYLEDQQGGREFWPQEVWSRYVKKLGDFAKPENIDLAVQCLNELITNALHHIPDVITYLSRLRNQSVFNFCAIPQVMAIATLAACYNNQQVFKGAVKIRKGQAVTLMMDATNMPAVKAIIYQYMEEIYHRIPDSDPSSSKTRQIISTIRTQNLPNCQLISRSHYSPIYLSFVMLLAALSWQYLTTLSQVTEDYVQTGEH
Method in brief: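 Reaction started with farnesyl pyrophosphate plus 0.2 nM trans,trans-[1-3H]-FPP and run for 10 min at 37 °C. Extracted with chloroform/methanol/5 N NaOH, adjusted to 2 mM squalene; organic phase counted by scintillation. Mean of three experiments.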

[2] = Metabolic stability in human liver microsomes assessed as compound remaining after 60 mins; format: ADME, Microsome; details: read-out: Stability
[3] = system: Mus musculus; experiment: Inhibition of hepatic cholesterol biosynthesis in NMRI mouse at 3 mg/kg, po administered 1 hr before administering [14C]mevalonate as substrate measured after 10 mins; format: functional

IC50 [1]	remaining at 1 h [2]	SMILES	inhibition in vivo at 3 mg/kg [3]
> 20000 nM	–	COc1cccc([C@H]2CN(CC(=O)N3CCC(C(=O)O)CC3)C(=O)[C@@H](CC(C)C)c3ccc(Cl)cc32)c1OC	–
220 nM	89%	COc1cccc([C@@H]2CN(CC(=O)N3CCC(C(=O)O)CC3)C(=O)[C@H](CC(C)C)c3ccc(Cl)cc32)c1OC	47%
3300 nM	60%	CC(C)C[C@H]1C(=O)N(CC(=O)O)C[C@H](c2ccccc2Cl)c2cc(Cl)ccc21 (racemic)	–
> 20000 nM	–	CCOC(=O)CN1C[C@H](c2ccccc2Cl)c2cc(Cl)ccc2[C@@H](CC(C)C)C1=O (racemic)	–
> 20000 nM	–	Cc1ccc2c(c1)[C@@H](c1ccccc1Cl)CN(CC(=O)O)C(=O)[C@@H]2CC(C)C (racemic)	–
> 20000 nM	–	CC(C)C[C@H]1C(=O)N(CC(=O)O)C[C@H](c2ccccc2Cl)c2cc(F)ccc21 (racemic)	–
> 20000 nM	–	CC(C)C[C@H]1C(=O)N(CC(=O)O)C[C@H](c2ccccc2Cl)c2ccccc21 (racemic)	–
5500 nM	–	C=C(C)C[C@H]1C(=O)N(CC(=O)O)C[C@H](c2ccccc2Cl)c2cc(Cl)ccc21 (racemic)	–
> 20000 nM	–	CC(C)(O)C[C@H]1C(=O)N(CC(=O)O)C[C@H](c2ccccc2Cl)c2cc(Cl)ccc21 (racemic)	–
> 20000 nM	–	O=C(O)CN1C[C@H](c2ccccc2Cl)c2cc(Cl)ccc2[C@@H](Cc2ccccc2)C1=O (racemic)	–
15300 nM	–	CC(C)C[C@H]1C(=O)N(CC(=O)O)C[C@H](c2ccccc2)c2cc(Cl)ccc21 (racemic)	–
2200 nM	–	CC(C)C[C@H]1C(=O)N(CC(=O)O)C[C@H](c2ccccc2Br)c2cc(Cl)ccc21 (racemic)	–
1900 nM	–	COc1ccccc1[C@H]1CN(CC(=O)O)C(=O)[C@H](CC(C)C)c2ccc(Cl)cc21 (racemic)	–
1200 nM	–	COc1cccc([C@H]2CN(CC(=O)O)C(=O)[C@H](CC(C)C)c3ccc(Cl)cc32)c1OC (racemic)	–
2400 nM	–	CC(C)C[C@H]1C(=O)N(CC(=O)NCCCCCC(=O)O)C[C@H](c2ccccc2Cl)c2cc(Cl)ccc21 (racemic)	–
1400 nM	70%	CC(C)C[C@H]1C(=O)N(CC(=O)N2CCC(CC(=O)O)CC2)C[C@H](c2ccccc2Cl)c2cc(Cl)ccc21 (racemic)	25%
930 nM	53%	CC(C)C[C@H]1C(=O)N(CC(=O)N2CCC(C(=O)O)CC2)C[C@H](c2ccccc2Cl)c2cc(Cl)ccc21 (racemic)	25%
370 nM	2%	COc1ccccc1[C@H]1CN(CC(=O)N2CCCCC2)C(=O)[C@H](CC(C)C)c2ccc(Cl)cc21 (racemic)	–
500 nM	72%	COc1ccccc1[C@H]1CN(CC(=O)N2CCC(C(=O)O)CC2)C(=O)[C@H](CC(C)C)c2ccc(Cl)cc21 (racemic)	39%
450 nM	78%	COc1cccc([C@H]2CN(CC(=O)N3CCC(C(=O)O)CC3)C(=O)[C@H](CC(C)C)c3ccc(Cl)cc32)c1OC (racemic)	–
